Experimental data as given in ChEMBL document CHEMBL1125027, “Synthesis and cytotoxicity studies of 8-amino-6-methyl-2-beta-D-ribofuranosyl-1,2,3,5,6,7-hexaazaacenaphthyle ne (7-aza-TCN) and the corresponding 2'-deoxy- and arabinonucleoside analogues” (1990).

Key:
[1] = tested on: HEp-2; test: Growth rate of H.Ep.2 tumor cells at a concentration of 100 uM; format: functional, Homo sapiens
Method in brief: (§1)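 Human epidermoid carcinoma H.Ep.2 monolayers kept in exponential growth in Eagle's basal medium (Hanks' salts) with 0.5 g/L NaHCO3 and 15% heat-inactivated calf serum. 2 × 10^4 cells seeded per flask; after 1 day, compound-containing medium added. Trypsin/EDTA harvest and counts of two flasks per group on days 1, 2 and 4. Growth rate = control doubling time (about 19 h) / treated doubling time, as % of control.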

[2] = tested on: L1210; test: Growth rate of L1210 tumor cells at a concentration of 100 uM; format: functional, Mus musculus
Method in brief: (§2)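 Murine leukemia L1210 grown in static suspension in Fischer's medium with test compound for 3 days, counted daily. Growth rate = slope of log cell number vs time relative to control, computed as control doubling time (about 12 h) / treated doubling time, expressed as %. Values are single experiments unless footnoted as the average of three.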

[3] = tested on: HEp-2; test: Growth rate of H.Ep.2 tumor cells at a concentration of 50 uM; format: functional, Homo sapiens; method in brief: as §1
[4] = tested on: L1210; test: Growth rate of L1210 tumor cells at a concentration of 50 uM; format: functional, Mus musculus; method in brief: as §2
[5] = tested on: HEp-2; test: Growth rate of H.Ep.2 tumor cells at a concentration of 10 uM; format: functional, Homo sapiens; method in brief: as §1
[6] = tested on: L1210; test: Growth rate of L1210 tumor cells at a concentration of 10 uM; format: functional, Mus musculus; method in brief: as §2

SMILES | Growth rate [1] [%] | Growth rate [2] [%] | other results
CN1N=C(N)c2nn([C@H]3C[C@H](O)[C@@H](CO)O3)c3ncnc1c23 | 100 | 83 | 
CN1N=C(N)c2nn(C3O[C@H](CO)[C@@H](O)[C@H]3O)c3ncnc1c23 (stereo not given in full) | 67 | 63 | 
CN1N=C(N)c2nn(C3O[C@H](CO)[C@@H](O)[C@H]3O)c3nc(S(C)(=O)=O)nc1c23 (stereo not given in full) |  | 86 | 
CN1N=C(N)c2nn(C3O[C@H](CO)[C@@H](O)[C@@H]3O)c3ncnc1c23 (stereo not given in full) |  |  | Growth rate [3]: 62%; Growth rate [4]: 75%
CSc1nc2c3c(nn(C4O[C@H](CO)[C@@H](O)[C@H]4O)c3n1)C(N)=NN2C (stereo not given in full) |  | 81 | 
CN1N=C(N)c2nn(C3O[C@H](CO)[C@@H](O)[C@H]3O)c3nc(NN)nc1c23 (stereo not given in full) |  |  | Growth rate [5]: 88%; Growth rate [6]: 86%
